Compound activity deposited in PubChem BioAssay by several laboratories.
Shown are actives, neighbours in structure and some others; about 1.8% of the full set was active somewhere.
STAT3 inh-1: inhibitors of IL-6 induced STAT3 signaling; U3A cells, IL-6 STAT3-luciferase reporter, luminescence; host cell line lacks STAT1; inhibition, % at 5.5 µM; 190,000 tested, 0.89% active;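 active means inhibition above the mean inhibition across all screened compounds plus 3 SD, cut at about 44% in these data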
STAT1 inh: inhibitors of IFN-gamma induced STAT1 signaling | NIH 3T3 STAT1-luciferase reporter, luminescence | inhibition, % at 5.5 µM | 200,000 tested, 0.35% active | AID 920;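 active means inhibition above a set limit, the mean inhibition across all tested compounds plus 3 SD, cut at about 34% in these data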
PPC-1+TRAIL kill: compounds killing PPC-1 cancer cells with TRAIL present (potentiator screen, no TRAIL-free arm) | PPC-1 cells + TRAIL, ATPLite viability luminescence | cell killing (% activity), % at 4 µM or 5 µM | 220,000 tested, 0.41% active | AID 1443;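 active means cell killing above 50% in the first pass at 4 µM, then a duplicate retest at 5 µM averaging 50% or more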
TRAIL sens C8: sensitizes caspase-8 expressing cells to TRAIL. NB7+C8 cells + TRAIL, ATPlite viability luminescence. inhibition (viability loss, TRAIL sensitization), % at 10 µM. 360,000 tested, 1% active;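 active means compounds causing at least 50% loss of cell viability in the single-dose screen, relative to plate controls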
STAT3 activator: activators of IL-6 induced STAT3 signaling; activation (% of control), % at 5.6 µM; U3A cells, IL-6 STAT3-luciferase reporter, luminescence; 100% = signal with IL-6 EC80 alone; AID 871; 190,000 tested, 0.91% active;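 active means activation above the screen-wide mean of compound activation plus 3 SD, cut at about 130% in these data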
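Material: STAT3-luciferase reporter U3A cells; Probe or stimulus: IL-6 (33 ng/mL); Incubation: compound pre-incubation 1 h before IL-6, then 6 h stimulation at 37 °C; Technique: luminescence from STAT3-driven luciferase reporter; Evaluation: % activation versus median of IL-6-stimulated wells; Controls: IL-6-only high control.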
STAT3 inh-2: STAT3 inhibition, confirmation assay; shares compounds with STAT3 inh-1; U3A cells, IL-6 STAT3 luciferase reporter, luminescence; cell line lacks STAT1; inhibition, % at 5.7 µM; 1,200 tested, 45% active; AID 1265;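 active means inhibition above the hit cutoff computed for the primary STAT3 screen, cut at about 44% in these data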
NFkB inh STAT3ct: NF-kappaB inhibition in STAT3 inhibitor counter-screen; 1,200 tested, 36% active; inhibition, % at 5.7 µM; HEK293T NF-kB luciferase reporter, TNF-alpha induced; AID 1308; shares compounds with STAT3 inh-1;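 active means inhibition above the mean of solvent-only control wells plus 3 SD, cutoff set per campaign, cut at about 13% in these data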
STAT1 inh STAT3c: inhibits STAT1, counter-screen to STAT3 inhibitors; shares compounds with STAT3 inh-1; NIH 3T3 STAT1-luciferase reporter, IFN-gamma induced, luminescence; inhibition, % at 5.7 µM; 1,200 tested, 27% active;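 active means inhibition above the mean plus 3 SD of solvent-only control wells, limit set per screening run, cut at about 16% in these data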
Hits are given with their value; n = inactive; x = no result shown.

SMILES	STAT3 inh-1	STAT1 inh	PPC-1+TRAIL kill	TRAIL sens C8	STAT3 activator	STAT3 inh-2	NFkB inh STAT3ct	STAT1 inh STAT3c
O=C(Nc1cccc(S(=O)(=O)Nc2ccccc2Cl)c1)c1ccc(Cl)nc1	44	n	n	n	n	50	n	n
Cc1cccc(-n2ncc3c(N4CCCC4)ncnc32)c1	67	n	n	80	n	n	n	n
Cc1cccc(NS(=O)(=O)c2ccc(C)c(C(=O)NCC(c3cccs3)N3CCOCC3)c2)c1 (stereo not given)	x	x	x	n	x	x	x	x
N#Cc1c(NC(=O)CSc2ncn[nH]2)sc2c1CCCCC2	71	n	n	n	n	68	30	n
Cc1cc(=O)n2nc(N3CCCC(C(=O)NCc4ccccc4)C3)sc2n1 (stereo not given)	x	x	x	n	x	x	x	x
CCc1ccc(NC(=O)c2ccc(C3SCC(=O)N3CCc3ccccc3)cc2)cc1 (stereo not given)	46	n	n	n	n	48	15	n
CNC(=S)Nc1cccc(S(=O)(=O)NCc2ccco2)c1	x	x	x	n	x	x	x	x
Oc1ccc(-c2n[nH]c(=S)n2-c2ccc3c(c2)OCCO3)c(O)c1	48	n	n	n	n	44	n	n
COc1ccc(-c2cc(CCC(=O)N3CCN(c4cc(C)ccc4C)CC3)on2)cc1	x	x	x	n	x	x	x	x
OCCCn1c(-c2ccccc2)csc1=Nc1ccccc1	n	n	n	n	n	x	x	x
Cc1ccc2nc(-c3ccc(NC(=O)COC(=O)c4ccc(=O)[nH]c4)cc3)sc2c1	56	n	50	n	n	n	n	n
O=C(Nc1nc2ccccc2[nH]1)C1CC1	n	n	n	n	n	x	x	x
CCOc1ccc(OCc2cccc(C(=O)N3CCCC3)c2)cc1	53	42	n	n	n	n	17	n
COC(=O)c1sc(NC(=O)c2cc3c(s2)CCCC3)nc1C	n	n	n	n	n	x	x	x
NC(=O)c1c(-c2ccc(Cl)cc2Cl)csc1NC(=O)Cc1ccccc1	44	n	n	n	n	72	23	n
O=C(Nc1ccc(Cc2ccncc2)cc1)c1ccc(S(=O)(=O)N2CCCC2)cc1	68	n	n	n	n	66	15	n
NC(=O)c1ccsc1NC(=O)COC(=O)Cc1cccc2ccccc12	75	n	n	n	n	74	19	20
Cc1ccc2nc(-c3ccc(NC(=O)CCS(=O)(=O)c4ccccc4)cc3)sc2c1	72	n	n	88	n	48	22	n
N#Cc1c(-n2ccnc2)cccc1-n1ccnc1	n	n	n	n	n	x	x	x
C=CCn1c(SCC(=O)NC(=O)NC)nnc1C1CCCCC1	n	n	n	n	n	x	x	x
N#CC1(NC(=O)CN2C(=O)NC(Cc3c[nH]c4ccccc34)C2=O)CCCCC1 (stereo not given)	x	x	x	n	x	x	x	x
COc1ccc(-c2cc3nc(C)cc(N)n3n2)cc1	69	n	81	84	n	n	n	n
CCCc1cc(CN(C)C(=O)CC2C(=O)NCCN2Cc2ccccc2C)[nH]n1 (stereo not given)	x	x	x	n	x	x	x	x
CN1/C(=C\C(=O)C[n+]2ccc(C(=O)c3ccccc3)cc2)C(C)(C)c2ccccc21	56	n	n	55	n	61	n	n
Cn1c(N/N=C/c2cc3ccccc3nc2Cl)nc2ccccc21	53	n	n	88	n	n	25	n
SMILES	STAT3 inh-1	STAT1 inh	PPC-1+TRAIL kill	TRAIL sens C8	STAT3 activator	STAT3 inh-2	NFkB inh STAT3ct	STAT1 inh STAT3c
O=S(=O)(Nc1cccc(-c2ccc(N3CCCCCC3)nn2)c1)c1ccc(C(F)(F)F)cc1	x	x	x	n	x	x	x	x
COc1cc(/C=N/Nc2nc(N3CCCC3)nc(N3CCCC3)n2)ccc1O	n	n	n	n	n	x	x	x
COc1cc(/C=N\Nc2nc3ccccc3[nH]2)cc(OC)c1OC	74	n	n	n	n	n	19	n
COc1cc(CNCc2ccccn2)ccc1OCc1ccc(Cl)cc1Cl	n	n	n	n	n	x	x	x
O=C(NOC(=O)c1ccccc1)c1ccccc1	x	x	n	n	x	x	x	x
COc1ccc(-c2cc(N3C(=O)Nc4ccccc4N3O)n[nH]2)cc1	n	n	n	n	n	x	x	x
Brc1ccc(-c2cn3ccccc3n2)s1	51	n	n	50	n	n	n	n
COc1c(C)cc(NC(=O)c2ccc3c(c2)NC(=O)CO3)cc1C	45	n	n	n	n	n	n	n
COc1ccccc1N(Cc1ccccc1)S(=O)(=O)c1cccc(C(=O)Nc2ncccc2C)c1	x	x	x	n	x	x	x	x
CCOC(=O)C1=C[C@@H](C2CCCC2)N(S(=O)(=O)c2ccc([N+](=O)[O-])cc2)[C@H]1c1ccccc1	x	x	x	n	x	x	x	x
Cc1cccc(Nc2nc(-c3c(C)nc4ccccn34)cs2)c1	58	n	n	n	n	62	18	n
CC1(C)CC(N2CCN(c3ccccc3)CC2)=CC(=[N+]2CCCC2)C1	80	n	n	n	n	77	n	27
CC1CCC2C(=O)N(c3ccc(Cc4ccncc4)cc3)C(=O)C2C1 (stereo not given)	74	n	n	n	n	70	23	21
O=C(Nc1ccc(SC(F)F)cc1)c1ccc2nccnc2c1	48	n	n	n	n	n	n	n
CCN(CC)CCN1C(=O)C(=O)/C(=C(/O)c2c(C)[nH]c(C(=O)OC)c2C)C1c1cccnc1 (stereo not given)	n	n	n	n	n	x	x	x
O=C(CSc1nc2ccccc2c(=O)n1-c1ccccc1)NCc1ccco1	n	n	n	n	n	x	x	x
CN(C)C=Nc1ncc2c3ccccc3n(CCN(C)C)c2c1C#N	n	n	n	n	n	x	x	x
O=C(/C=C\Nc1ccc2c(c1)OCO2)c1ccc(Cl)s1	62	n	n	73	n	n	n	n
COc1ccc(N=c2scc(-c3ccc(OC)cc3)n2CCO)cc1	52	n	n	n	n	n	n	n
COc1ccc(/C=C/c2cc(-c3ccc(C)cc3)o[n+]2C)cc1	44	n	n	74	n	n	n	20
O=C(NCCN1CCC(n2c(=O)[nH]c3ccccc32)CC1)c1c(F)cccc1F	x	x	x	n	x	x	x	x
N/C(=N\OC(=O)c1ccc(Cl)c([N+](=O)[O-])c1)c1ccccn1	n	n	n	n	n	x	x	x
Cc1nn(-c2ccccc2)c(C)c1/C=N/n1cnnc1	n	n	n	n	n	x	x	x
COc1ccc2[nH]c3c(c2c1)CCN1C(=O)N([C@@H](C)C(=O)NC2CCN(Cc4ccccc4)CC2)C(=O)[C@]31C	x	x	x	n	x	x	x	x
CCCCn1nnnc1C(c1ccccc1)N1CCN(c2cccc(C)c2C)CC1 (stereo not given)	x	x	x	n	x	x	x	x
CC(C)c1cc(NC(=O)CCl)on1	53	n	n	n	n	n	n	n
